rCAG binder-1 = molecules binding r(CAG) RNA repeats; hit rate 1.3% among 370,000; AID 651821; inhibition, % at 3 µM; r(CAG) RNA repeat, TO-PRO-1 dye displacement fluorescence;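 active = inhibition above the plate cutoff, the mean of all test compounds on that plate plus 3 SD, cut at about 35% in these data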;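 note: higher means more dye released from RNA so lower well fluorescence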
ARFGAP1 inhibitor = inhibitors of rat ARFGAP1; AID 651572; hit rate 0.26% among 360,000; Q62848; inhibition, % at 16.5 µM; Arfgap1-stimulated ARF1 GTP hydrolysis, GDP FP detection;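 active = inhibition above a per-plate limit, mean inhibition of low control wells plus 3 SD, cut at about 25% in these data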
Target sequence (Q62848 1-136 limits assumed): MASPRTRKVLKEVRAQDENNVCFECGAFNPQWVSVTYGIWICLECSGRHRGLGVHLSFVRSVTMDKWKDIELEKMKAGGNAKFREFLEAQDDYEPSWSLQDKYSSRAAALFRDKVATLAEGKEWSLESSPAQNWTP
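Assay system: Rat Arfgap1 GAP domain (His6, aa 1-136), purified enzyme | Buffer or medium: HEPES 25 mM pH 7.5, NaCl 150 mM, MgCl2, DTT | Schedule: GTP hydrolysis reaction 2 h at 25 °C | Signal: FP of antibody-bound GDP Alexa 633 tracer, ex 620/em 688 nm | Measure: Percent inhibition of Arfgap1-stimulated GTP hydrolysis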
NadD inh = NadD (S. aureus) enzyme inhibition; inhibition, % at 20 µM; hit rate 0.78% among 360,000; purified NadD enzyme, colorimetric absorbance read-out; in the data active = inhibition above about 26%
ASAP1 inh = inhibitors of human ASAP1 ArfGAP activity. ASAP1-stimulated ARF1 GTP hydrolysis, GDP FP detection. hit rate 0.19% among 360,000. inhibition, % at 16.5 µM; in the data active = inhibition above about 25%
Target sequence (Q9ULH1 325-724 limits assumed): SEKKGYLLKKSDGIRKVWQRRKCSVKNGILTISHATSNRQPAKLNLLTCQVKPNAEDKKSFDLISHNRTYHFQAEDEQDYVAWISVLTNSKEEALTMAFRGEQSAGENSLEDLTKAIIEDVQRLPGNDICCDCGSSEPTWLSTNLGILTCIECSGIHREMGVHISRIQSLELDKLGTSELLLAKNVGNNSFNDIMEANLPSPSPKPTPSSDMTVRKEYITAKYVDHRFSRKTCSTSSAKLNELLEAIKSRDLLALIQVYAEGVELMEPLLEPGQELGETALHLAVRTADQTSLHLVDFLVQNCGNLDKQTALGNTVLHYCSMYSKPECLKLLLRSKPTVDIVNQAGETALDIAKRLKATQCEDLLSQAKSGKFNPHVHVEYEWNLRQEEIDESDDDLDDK
rCAG bind conf = r(CAG) RNA repeat binding, confirmation; shares compounds with rCAG binder-1; TO-PRO-1 dye displacement fluorescence; inhibition, % at 3 µM; hit rate 70% among 4,300; AID 652065;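 active = inhibition above a per-plate cutoff, the mean inhibition of sample wells plus 3 SD, cut at about 35% in these data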;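 note: loss of TO-PRO-1 fluorescence as compound displaces dye from 1x1 AA loop RNA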
DNA CAG counter = counter-screen for rCAG RNA binders: DNA CAG dye complex inhibitors. shares compounds with rCAG binder-1. d(CAG) DNA oligo TO-PRO-1 dye displacement, fluorescence. inhibition, % at 3 µM. hit rate 94% among 4,300. AID 652068;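 active = inhibition above its plate's cutoff, the mean test-well inhibition plus 3 SD, cut at about 4.8% in these data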;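 note: hits displace the dye from DNA and so lower well fluorescence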
dCAG dye DR = DNA CAG dye complex inhibition, dose response counter-screen. shares compounds with rCAG binder-1. DNA CAG/GTC duplex TO-PRO-1 dye displacement fluorescence. IC50, µM. hit rate 20% among 250; in the data active = IC50 below about 10 µM
dCAG TOPRO ctr = counter-screen for rCAG binders: DNA CAG TO-PRO-1 complex inhibitors, late stage | shares compounds with rCAG binder-1 | d(CAG) DNA duplex TO-PRO-1 dye displacement, fluorescence | IC50, µM | hit rate 80% among 30 | AID 720649
rCAG binder-2 = molecules binding r(CAG) RNA repeats, late stage dose response. shares compounds with rCAG binder-1. r(CAG) RNA TO-PRO-1 dye displacement, fluorescence. IC50, µM. hit rate 100% among 30. AID 720651
Hits are given with their value; – = inactive; · = no result shown. Hits are enriched below; roughly 2.2% of the tested compounds scored in any of these assays. Unless noted, the rule behind the calls is not given here.

SMILES	rCAG binder-1	ARFGAP1 inhibitor	NadD inh	ASAP1 inh	rCAG bind conf	DNA CAG counter	others
CCOC(=O)Cc1csc(NC(=O)CSc2nc(-c3ccccc3)c(C#N)c(=O)[nH]2)n1	64	–	–	–	57	20
O=C(OC12CCCN(C1)/C(=C/c1cccnc1)C2)c1ccc(F)cc1 (stereo not drawn)	–	·	·	·	·	·
O=C(O)C(Cc1ccccc1)N1C(=O)/C(=C/c2ccccc2)SC1=S (stereo not drawn)	53	–	–	–	56	20
Cc1ccc(OCCSc2nc3ccccc3n2CC(=O)O)c(C(C)C)c1	38.2	–	–	–	41.1	9.8
Cc1cc(C)cc(N(CC(=O)NC2CCC(C)CC2)S(=O)(=O)c2ccccc2)c1 (stereo not drawn)	–	·	·	·	·	·
COc1ccccc1-n1c(SCC(=O)O)nc2c(sc(=S)n2-c2ccc(Cl)c(C)c2)c1=O	66	–	–	–	60	24
CCOC(=O)c1c(NC(=O)CSc2ncnc3ccccc23)sc(C)c1C	–	–	–	–	·	·
COc1ccc(S(=O)(=O)Nc2cccc(-c3ccc(N4CCCCCC4)nn3)c2)cc1OC	–	–	–	–	·	·
Cc1cc(N2C(=O)C(O)=C(C(=O)c3cc4ccccc4o3)C2c2cccc(Cl)c2)no1 (stereo not drawn)	59.8	–	–	–	70.8	32.4	dCAG dye DR=5.68
CCN(CC)C(=O)C(=O)c1cccn1-c1c(Cl)cccc1C#N	36	–	–	–	–	–
O=C1/C(=C2\C(=O)N(Cc3ccc(F)cc3)c3ccccc32)SC(=S)N1CCS(=O)(=O)O	75.0	–	–	–	83.0	46.9
Cc1cccc(NC2=C(NC(=O)c3ccccc3)C(=O)c3ccccc3C2=O)c1	–	–	–	–	·	·
Cc1ccc(NC(=S)NC(=O)/C=C/c2ccco2)c(O)c1	34.9	–	–	–	38.3	15.2
CC(=O)c1sc(Nc2nc3ccc(F)cc3s2)nc1C	36	–	–	–	–	8.0
O=C(O)C1CC=CCC1C(=O)Nc1ccc(S(=O)(=O)N2CCCc3ccccc32)cc1 (stereo not drawn)	36	–	–	–	37	9.1
CC(C)CCN1C(=O)c2ccc(C(=O)Nc3ccccc3C(=O)O)cc2C1=O	54.8	–	–	–	80.3	51.1
CCOC(=O)N1CCN(C(=O)C2CCN(C(=O)c3ccc(C(C)(C)C)cc3)CC2)CC1	–	–	–	–	·	·
CC1=CCC[C@@H]2[C@@](C)(CC/C(C)=C/C(=O)O)[C@H](C)CC[C@@]12C	45	–	–	–	43	8.6
CN(C)S(=O)(=O)c1ccc(C(=O)Nc2nc(-c3cc4ccccc4o3)cs2)cc1	–	–	–	–	·	·
O=C(/C=C/c1cn(-c2ccccc2)nc1-c1ccccc1)Nc1ccc(C(=O)O)cc1	44	–	–	–	73	34	dCAG dye DR=7.7;dCAG TOPRO ctr=–;rCAG binder-2=6.8
CCN(CC)CCNC(=O)c1ccc(NCN2C(=O)NC(c3ccccc3)(c3ccccc3)C2=O)cc1	–	–	·	–	·	·
O=C(O)c1cccc(S(=O)(=O)Nc2ccc3oc(=O)sc3c2)c1	41.6	–	–	–	–	–
COc1ccc(S(=O)(=O)NNC(=O)c2cc3cc4ccccc4nc3s2)cc1	35	–	–	–	–	6.4
Cc1ccc(N(CC(=O)N/N=C/c2cc(C)n(-c3ccccc3)c2C)S(C)(=O)=O)c(C)c1	–	–	–	–	·	·
Cc1ccc(-n2c(=S)sc3c(=O)n(-c4ccccc4C)c(SCC(=O)O)nc32)cc1C	41	–	–	–	68	28
SMILES	rCAG binder-1	ARFGAP1 inhibitor	NadD inh	ASAP1 inh	rCAG bind conf	DNA CAG counter	others
CC(=O)NC(NC(=S)Nc1ccc(S(N)(=O)=O)cc1)C(Cl)(Cl)Cl (stereo not drawn)	–	–	–	–	·	·
COc1ccc(C2=NN(C(=O)CCC(=O)O)C(c3ccccc3)C2)cc1 (stereo not drawn)	–	–	–	–	·	·
COC(=O)[C@]12C[C@H](CC(=O)NCCC(C)C)C(=O)N(CCC3=CCCCC3)C1=C[C@H](C(C)(C)C)O[C@@H]2C	–	–	·	–	·	·
CC(C)c1ccc(C2c3[nH]c4ccccc4c3C[C@H]3C(=O)N(c4ccccc4C(=O)N4CCC[C@@H]4C(=O)O)C(=O)N23)cc1 (stereo partly drawn)	46	–	–	–	71	28	dCAG dye DR=–;dCAG TOPRO ctr=–;rCAG binder-2=1.9
CC1CC(C)CN(C(=O)COC(=O)COc2ccc(C#N)cc2)C1 (stereo not drawn)	–	–	–	–	·	·
C[C@@H]1CN([C@@H](C)CO)S(=O)(=O)c2ccc(/C=C/c3ccccc3)cc2O[C@@H]1CN(C)Cc1ccc(C(=O)O)cc1	60	–	–	–	66	25
S=c1[nH]nc(-c2ccncc2)n1/N=C/C=C/c1ccccc1	–	–	–	–	·	·
Cc1c(/C=C(\CC(=O)O)c2nc3ccccc3s2)cc(C#N)n1C	–	–	–	–	·	·
O=C(Cn1c(-c2cncs2)nc2ccccc21)N1CCCCC1	–	·	·	·	·	·
Oc1ccccc1-c1nc2c3ccccc3c3ccccc3c2[nH]1	56.3	–	–	–	39.4	28.6
CCN(CC)S(=O)(=O)c1cccc(C(=O)N/N=C/c2ccc(O)c(O)c2O)c1	53	–	–	–	55	24
CCCCNC(=O)C[C@H]1C[C@@]2(C(=O)OC)C(=C[C@H](C3CCCC3)O[C@@H]2C)N(Cc2ccco2)C1=O	–	·	·	·	·	·
C[C@H]1Cn2cnc(C(=O)Nc3ccccc3)c2C(=O)N1	–	–	–	–	·	·
CCN(CC)C(=O)CSc1nc2c(sc(=S)n2-c2ccccc2)c(=O)n1-c1ccccc1OC	–	–	–	–	·	·

Screening data (PubChem BioAssay)
